For assay [1], the system named is P388. Kind of assay: Anticancer activity carried out in vitro against murine leukemia P388. The note with it: Mus musculus. Format: functional, cell-based. In outline: (§1)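 Cells grown in DMEM with 10% FBS, 2.0 mM glutamine, penicillin/streptomycin, 5% CO2, 37 °C; exponential-phase cells (200 cells/mL) given compounds at various concentrations, counted at 24, 48, 72 h; IC50 for 50% proliferation inhibition at 72 h from dose-response curves of two independent experiments.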

Assay [2] concerns HeLa. In words: Ability to inhibit cytopathogenicity of thymidine kinase-positive(TK+) strain of Varicella zoster virus (YS) in HeLa cell culture. Format: functional, cell-based. The note with it: Homo sapiens. In outline: (§2)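 Inhibition of virus-induced cytopathogenicity measured in HeLa cell culture; IC50 derived by linear regression, mean of duplicate determinations.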
For orientation: Protection from cytopathic effect is a common read-out in antiviral testing.

Assay [3] can be described thus: Anticancer activity carried out in vitro against human T-lymphocyte Molt4/C8. Format: functional, cell-based. Particulars: MOLT-4. A digest of the protocol:
as §1

The subject of assay [4] is MCF7. In words: Anticancer activity carried out in vitro against breast carcinoma MCF-7. Format: functional, cell-based. Particulars: Homo sapiens. In outline: as §1
The test system of assay [5] is HeLa. In words: Ability to inhibit cytopathogenicity of herpes simplex type 1 virus (KOS) in HeLa cell culture. Format: functional, cell-based. Particulars: Homo sapiens. In outline:
as §2

Assay [6] in a line: Anticancer activity carried out in vitro against human T-lymphocyte CEM/0. Format: functional. The note with it: CCRF-CEM. In outline:
as §1

Assay [7] deals with HeLa. In words: Concentration required to cause microscopically visible change or disruption in about 50% of cell sheet of HeLa cells. Format: functional, cell-based, Homo sapiens. A digest of the protocol:
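HeLa cells exposed to compounds at different concentrations; toxicity scored as morphological change, value is concentration causing microscopically visible change or disruption in about 50% of the cell sheet; mean of duplicate determinations.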

The test system of assay [8] is HeLa. In words: Ability to inhibit cytopathogenicity of thymidine kinase-deficient (TK-) strain of Varicella zoster virus (YS/R) in HeLa cell culture. Format: functional, cell-based. Particulars: Homo sapiens. A digest of the protocol:
as §2

Assay [9] relates to L1210. In words: Anticancer activity carried out in vitro against murine leukemia L1210. Format: functional, cell-based. Particulars: Mus musculus. A digest of the protocol:
as §1

Assay [10] addresses T1, Adenosine deaminase (Bos taurus, UniProt P56658).
T1 sequence (P56658 whole entry): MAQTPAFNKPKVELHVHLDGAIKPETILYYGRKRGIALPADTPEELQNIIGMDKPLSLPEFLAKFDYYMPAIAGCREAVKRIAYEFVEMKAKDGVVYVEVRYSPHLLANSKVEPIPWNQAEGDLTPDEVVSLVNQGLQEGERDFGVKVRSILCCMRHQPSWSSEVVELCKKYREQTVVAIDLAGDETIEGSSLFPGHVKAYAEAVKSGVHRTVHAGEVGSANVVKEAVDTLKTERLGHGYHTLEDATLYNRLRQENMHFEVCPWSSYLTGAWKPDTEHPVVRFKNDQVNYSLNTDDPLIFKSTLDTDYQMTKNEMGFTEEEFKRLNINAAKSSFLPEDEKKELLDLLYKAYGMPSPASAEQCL
In words: Rate of deamination in the presence of calf mucosal adenosine deaminase (ADA). In outline: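 Deamination rates followed with calf mucosal ADA (EC 3.5.4.4) in buffer solutions; Km and Vmax relative to adenosine as substrate; inhibition (Ki) assessed with adenosine as substrate.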

Assay [11] concerns HeLa. Kind of assay: Ability to inhibit cytopathogenicity of herpes simplex type 2 virus (G) in HeLa cell culture. The note with it: Homo sapiens.

Molecules are shown by their SMILES. A value given as a limit tells only on which side of the number the result lay.

For orientation: IC50 means the concentration that gives 50% inhibition. A lower IC50 goes with greater potency. Regarding `COC1=C(OC)C(O)(CCn2cnc3c(Cl)ncnc32)OC1=O` (racemic), the IC50 is more than 120 µM in assay [1]; more than 128 µM in [2]; more than 120 µM in assay [3]; more than 120 µM in assay [4]; more than 128 µM in [5]; more than 120 µM in assay [6]. Moreover, the IC50 is 149 µM in assay [7] (Homo sapiens, HeLa); more than 128 µM in assay [8]; more than 120 µM in assay [9].

In assay [7] (hela), `COC1=C(OC)C(O)(CCn2cnc3c(Cl)ncnc32)OC1=O` (stereo in doubt; (-)-4) had an IC50 of 132 µM.

Consider `COC1=C(OCc2ccc([N+](=O)[O-])cc2)/C(=C\Cn2cnc3c(Cl)ncnc32)OC1=O`, for which the IC50 in assay [1] is 6.49 µM; in assay [2], 4.4 µM; in assay [3], 7.35 µM; in assay [4], 15.4 µM; in assay [5], 9.83 µM; in [6], 3.98 µM. For the same compound, the IC50 in assay [7] (Homo sapiens, HeLa) is 19.3 µM; in assay [8], 1.03 µM; in assay [9], 5.81 µM.

By Ki is commonly meant the equilibrium dissociation constant of an inhibitor or competing ligand from its target. For `COC1=C(OC)C(O)(CCn2cnc3c(N)ncnc32)OC1=O` (stereo not given), the IC50 in assay [1] is more than 120 µM; in assay [2], more than 128 µM; in [3], more than 120 µM; in assay [4], more than 120 µM; in assay [5], more than 128 µM; in assay [6], more than 120 µM. Besides, the IC50 in [7] (Homo sapiens, HeLa) was 157 µM; in [8] it was more than 128 µM; in [9] it was more than 120 µM. Also, in [10], the Ki is more than 800 µM.

With `COC1=C(OC)/C(=C/C(n2cnc3c(Cl)ncnc32)P(=O)(OC)OC)OC1=O` (stereo not given), the IC50 in assay [1] was 14.3 µM; in [2], 10.2 µM; in [3], 12.5 µM; in assay [4] it was 90.1 µM; in assay [5], 13.2 µM; in assay [6], 96 µM. For the same compound, the IC50 in [7] (Homo sapiens, HeLa) amounted to 28.1 µM; in [8], 5.03 µM; in [9], 16.2 µM.

Consider `COC1=C(OC)/C(=C/Cn2cnc3c(Cl)ncnc32)OC1=O`, for which the IC50 is 8.12 µM in assay [1]; 5.92 µM in assay [2]; 5.97 µM in assay [3]; 16.9 µM in assay [4]; 10.9 µM in [5]; 4.71 µM in assay [6]. For the same compound, the IC50 in assay [7] (Homo sapiens, HeLa) is 23.4 µM; in [8] it was 1.62 µM; in assay [9], 4.52 µM.

With `COC1=C(OC)/C(=C/Cn2cnc3c(N)ncnc32)OC1=O`, the IC50 in assay [1] is 2.67 µM; in [2] it was 12.8 µM; in [3] it was 78.5 µM; in [4] it was more than 120 µM; in assay [5], 14.5 µM; in [6], 84.5 µM. For the same compound, the IC50 in [7] (Homo sapiens, HeLa) is 42.4 µM; in [8] it was 6.07 µM; in assay [9], 93.4 µM. In assay [10], the Ki came out at 316 µM.

Turning to `O=C1O/C(=C/Cn2cnc3c(Cl)ncnc32)C(OCc2ccc([N+](=O)[O-])cc2)=C1OCc1ccc([N+](=O)[O-])cc1`, the IC50 in [1] is more than 120 µM; in assay [2] it was 37.5 µM; in assay [3], more than 120 µM; in [4], more than 120 µM; in [5], 28.4 µM; in [6] it was more than 120 µM. The IC50 in assay [7] (Homo sapiens, HeLa) was 17 µM; in assay [8], 34.7 µM; in assay [9] it was more than 120 µM.

As to `Nc1ccn([C@@H]2O[C@H](CO)[C@@H](O)[C@@H]2O)c(=O)n1` [CYTARABINE], the IC50 was found to be 0.14 µM in [1]; 0.65 µM in [3]; 1.03 µM in [4]; 0.78 µM in assay [6]; 0.17 µM in assay [9].

For the compound `COC1=C(OCc2ccc([N+](=O)[O-])cc2)C(=O)O/C1=C/Cn1cnc2c(Cl)ncnc21`, the IC50 in [1] amounted to 7.42 µM; in assay [2], 6.32 µM; in assay [3], 6.16 µM; in assay [4], 14.2 µM; in [5], 7.24 µM; in assay [6], 5.04 µM. Besides, the IC50 amounted to 20.2 µM in [7] (Homo sapiens, HeLa); 0.89 µM in assay [8]; 6.03 µM in assay [9].

For the compound `Nc1nc2c(ncn2COCCO)c(=O)[nH]1` [ACYCLOVIR], the IC50 in assay [2] worked out at 8.71 µM; in [11], 0.19 µM; in assay [5] it was 0.11 µM; in assay [7] (Homo sapiens, HeLa), 254 µM; in [8], 26.4 µM.
